Consider 11 compounds from ChEMBL document CHEMBL1127337, “1-((7,7-Dimethyl-2(S)-(2(S)-amino-4-(methylsulfonyl)butyramido)bicyclo [2.2.1]-heptan-1(S)-yl)methyl)sulfonyl)-4-(2-methylphenyl)piperaz ine (L-368,899): an orally bioavailable, non-peptide oxytocin antagonist with potential utility for managing preterm labor” (J Med Chem, 1994).

A short description of data set [1]: Aqueous solubilities were determined by dissolving an crystalline hemisulfate and […] salts, respectively in water and adding acetate to pH 5.0, concentrations are expressed in free base equivalents. The settings on record: water adjusted with acetate, read-out: S. The format is ADME. In outline: (§1)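 Crystalline hemisulfate or dihydrochloride salt dissolved in water, then acetate added to pH 5.0 to measure aqueous solubility.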

The target in data set [2] is T1, Oxytocin receptor (Rattus norvegicus, UniProt P70536).
T1 sequence (P70536 whole entry): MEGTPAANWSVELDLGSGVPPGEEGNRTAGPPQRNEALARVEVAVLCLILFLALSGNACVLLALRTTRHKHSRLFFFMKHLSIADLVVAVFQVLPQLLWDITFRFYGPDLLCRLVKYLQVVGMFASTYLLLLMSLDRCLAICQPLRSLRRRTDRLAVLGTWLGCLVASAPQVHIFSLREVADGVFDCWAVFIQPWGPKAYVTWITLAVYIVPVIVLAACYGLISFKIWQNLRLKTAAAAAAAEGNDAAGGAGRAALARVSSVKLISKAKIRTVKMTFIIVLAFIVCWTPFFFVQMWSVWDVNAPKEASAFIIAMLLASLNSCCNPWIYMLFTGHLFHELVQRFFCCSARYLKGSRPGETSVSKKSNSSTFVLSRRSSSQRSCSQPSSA
Nature of the data set: Displacement of [3H]OT from binding to oxytocin receptor of rat uterus. In outline: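 Competition binding against [3H]OT on uterine tissue from pregnant rats (day 22-23 of gestation) or DES-pretreated rats. IC50 is the molar concentration giving 50% displacement of radioligand.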
In general terms: Displacement assays read how much labelled ligand stays bound in the presence of the test substance.

Data set [3] relates to Rattus norvegicus. The experiment in a line: In vivo dose given intraduodenally (id) that reduces by 50% the contractile response of the in situ rat uterus to exogenous OT. Type of data set: functional. In outline:
(§2)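 Uterine contraction recorded isometrically in situ in anesthetized DES-pretreated rats; OT 1 µg/kg iv at 35-min intervals, third response set as 100%. Antagonist injected intraduodenally as a suspension in saline with 1% methocel. AD50 is the dose lowering the response to the fourth OT injection by 50% against the vehicle group.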

The next data set addresses Vasopressin V2 receptor (Rattus norvegicus, UniProt Q00788). Nature of the data set: Displacement of [3H]-AVP from binding to Vasopressin receptor V2 of rat kidney. In outline:
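[3H]AVP competition binding on kidney medulla from male rats (V2 site). IC50 is the molar concentration displacing 50% of radioligand.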

The target in data set [4] is T1, Oxytocin receptor. Nature of the data set: In vitro antagonism of OT-induced uterine contractions, against rat uterus by measuring pA2 value. The format is functional, tissue-based. As to conditions: read-out: pA2 (converted). In outline:
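Uteri isolated from DES-pretreated rats and contracted with OT. pA2 is the negative log molar antagonist concentration giving a 2-fold rightward shift of the OT dose-response curve (dose ratio 2), derived from Schild plots.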

Data set [5] relates to Rattus norvegicus. The experiment in a line: In vivo dose given intravenously (iv) that reduces by 50% the contractile response of the in situ rat uterus to exogenous OT. The format is functional. In outline:
(§3)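 Anesthetized DES-pretreated rats set up for isometric recording of in situ uterine contraction; OT 1 µg/kg iv every 35 min, third response taken as 100%. Antagonist infused iv over 10 min in saline, saline with 2% DMSO, or 15% DMSO plus 15% emulphor. AD50 is the dose cutting the response to the fourth OT injection by 50% relative to vehicle-treated rats.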

The next data set deals with Vasopressin V1a receptor (Rattus norvegicus, UniProt P30560). Nature of the data set: Displacement of [3H]AVP from binding to arginine vasopressin 1a (V1a) […] of rat liver. In outline:
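Competition binding against [3H]AVP on liver from male rats (V1a site). IC50 is the molar concentration giving 50% radioligand displacement.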

Data set [6] concerns Rattus norvegicus. Nature of the data set: in vivo dose given intravenously (iv) that reduces by 50% the contractile response of the in situ rat uterus to exogenous OT. Type of data set: functional. In outline: as §3
The nature of data set [7]: Aqueous solubilities were determined by dissolving an crystalline hemisulfate and […] salts, respectively in water and adding acetate to pH 5.0, concentrations are expressed in free base equivalents. Type of data set: ADME. The settings on record: water adjusted with acetate, read-out: S. In outline: as §1
Data set [8] deals with Rattus norvegicus. The experiment in a line: In vivo dose given intraduodenally (id) that reduces by 50% the contractile response of the in situ rat uterus to exogenous OT; ca.20. The format is functional. In outline: as §2
For data set [9], the system named is Rattus norvegicus. The experiment in a line: AD50 value which refers to the dose given intravenously (iv) that reduces by 50% the contractile response of the in situ rat uterus to exogenous OT was determined for the compound in vivo. The format is functional. In outline: as §3
The test system of data set [10] is Rattus norvegicus. The experiment in a line: In vivo dose given intraduodenally (id) that reduces by 50% the contractile response of the in situ rat uterus to exogenous OT; NA=Inactive at 1.0. Type of data set: functional, organism-based. In outline:
as §2

Data set [11] deals with Rattus norvegicus. The experiment in a line: In vivo dose given intraduodenally (id) that reduces by 50% the contractile response of the in situ rat uterus to exogenous OT; ca.2. Type of data set: functional. In outline:
as §2

Data set [12] relates to Rattus norvegicus. Nature of the data set: In vivo dose given intraduodenally (id) that reduces by 50% the contractile response of the in situ rat uterus to exogenous OT; NA=Inactive at 3.0 mg/Kg. The format is functional, organism-based. In outline:
as §2

For data set [13], the target named is T1, Oxytocin receptor. The experiment in a line: In vitro antagonism of OT-induced uterine contractions, against rat uterus by measuring pA2 value which refers to the negative logarithm of the molar concentration. The settings on record: read-out: pA2 (converted). The format is functional, tissue-based. In outline: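 Uteri isolated from diethylstilbestrol-pretreated rats; contractions evoked by oxytocin. pA2 = negative log of molar antagonist concentration giving a 2-fold rightward shift of the oxytocin dose-response curve (dose ratio 2), derived by Schild analysis.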

Activity calls are given as the source filed them. The rule behind the calls is not given here.

The term IC50 denotes the concentration at which inhibition is half-maximal. A higher IC50 goes with lower potency.

Sequence of Vasopressin V2 receptor (Q00788 whole entry): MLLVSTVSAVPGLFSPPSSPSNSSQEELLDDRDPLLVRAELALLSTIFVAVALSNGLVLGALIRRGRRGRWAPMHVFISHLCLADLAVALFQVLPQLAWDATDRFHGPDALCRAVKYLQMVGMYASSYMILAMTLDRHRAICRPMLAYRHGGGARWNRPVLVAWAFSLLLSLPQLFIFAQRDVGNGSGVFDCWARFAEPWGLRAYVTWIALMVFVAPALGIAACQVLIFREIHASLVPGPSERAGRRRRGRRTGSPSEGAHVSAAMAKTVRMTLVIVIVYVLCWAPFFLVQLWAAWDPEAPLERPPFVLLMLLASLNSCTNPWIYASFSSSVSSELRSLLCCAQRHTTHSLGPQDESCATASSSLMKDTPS
Sequence of Vasopressin V1a receptor (P30560 whole entry): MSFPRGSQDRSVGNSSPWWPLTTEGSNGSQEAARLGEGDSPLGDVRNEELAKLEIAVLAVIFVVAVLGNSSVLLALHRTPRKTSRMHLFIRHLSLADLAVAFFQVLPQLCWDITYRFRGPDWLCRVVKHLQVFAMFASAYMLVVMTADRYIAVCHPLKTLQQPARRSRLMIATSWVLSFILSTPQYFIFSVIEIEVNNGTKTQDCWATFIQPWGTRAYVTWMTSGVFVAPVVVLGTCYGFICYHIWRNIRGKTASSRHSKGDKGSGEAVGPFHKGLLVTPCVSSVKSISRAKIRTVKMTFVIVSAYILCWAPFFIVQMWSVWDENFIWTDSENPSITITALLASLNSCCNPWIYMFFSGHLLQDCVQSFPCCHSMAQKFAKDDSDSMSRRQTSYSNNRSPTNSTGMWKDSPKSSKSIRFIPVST

For the compound `Cc1ccccc1N1CCN(S(=O)(=O)C[C@]23CCC(C[C@@H]2NC(=O)[C@H](CCS(C)(=O)=O)N(C)C)C3(C)C)CC1`, the solubility in [1] came out at 3100 µg/mL. For the same compound, the IC50 came out at 4.9 nM on Oxytocin receptor [2], 290 nM at Vasopressin V2 receptor and 360 nM on Vasopressin V1a receptor. Also, the AD50 came out at 2.6 mg/kg in the data set with Rattus norvegicus [3] and 0.13 mg/kg in the data set on Rattus norvegicus [5]. Moreover, the Kb on Oxytocin receptor [4] was 1 nM.

Turning to `CC1(C)C2CC[C@@]1(CS(=O)(=O)N1CCC3(CCc4ccccc43)CC1)[C@@H](NC(=O)[C@@H](N)CCS(C)(=O)=O)C2`, the figures for the IC50 on Oxytocin receptor [2], on Vasopressin V2 receptor and on Vasopressin V1a receptor were 12 nM, 2400 nM and 890 nM, respectively. Also, the AD50 with Rattus norvegicus [6] worked out at 0.84 mg/kg; in the data set with Rattus norvegicus [8], 20 mg/kg. For the same compound, in [7], the solubility is 1500 µg/mL.

Regarding `CCN(CC)[C@@H](CCS(C)(=O)=O)C(=O)N[C@H]1CC2CC[C@]1(CS(=O)(=O)N1CCN(c3ccccc3C)CC1)C2(C)C`, the solubility in data set [1] amounted to 230 µg/mL. Besides, the figures for the IC50 at Oxytocin receptor [2], at Vasopressin V2 receptor and at Vasopressin V1a receptor were 18 nM, 310 nM and 1300 nM, respectively.

Turning to `Cc1ccccc1N1CCN(S(=O)(=O)C[C@]23CCC(C[C@@H]2NC(=O)[C@H](CCS(C)(=O)=O)NC2CCS(=O)(=O)CC2)C3(C)C)CC1`, the solubility in data set [1] was below 300 µg/mL. Further, the IC50 on Oxytocin receptor [2] was determined as 1.4 nM; on Vasopressin V2 receptor, 160 nM; at Vasopressin V1a receptor it was 440 nM. This compound also registered an AD50 in the data set on Rattus norvegicus [9] of 0.031 mg/kg. The AD50 entry in the data set on Rattus norvegicus [10] is “inactive”.

Take `CN[C@@H](CCS(C)(=O)=O)C(=O)N[C@H]1CC2CC[C@]1(CS(=O)(=O)N1CCN(c3ccccc3C)CC1)C2(C)C`: the 50% inhibitory concentration (IC50) was 9.2 nM at Oxytocin receptor [2], 350 nM at Vasopressin V2 receptor and 320 nM on Vasopressin V1a receptor.

Regarding `CC1(C)C2CC[C@@]1(CS(=O)(=O)N1CCC3(CCc4ccccc43)CC1)[C@@H](NC(=O)[C@@H](N)CCC(N)=O)C2`, the values for the IC50 on Oxytocin receptor [2], at Vasopressin V2 receptor and at Vasopressin V1a receptor were 12 nM, 5100 nM and 2300 nM, respectively. Also, the AD50 in the data set on Rattus norvegicus [3] was above 30 mg/kg; in the data set on Rattus norvegicus [11], 2 mg/kg.

In the case of `Cc1ccccc1N1CCN(S(=O)(=O)C[C@]23CCC(C[C@@H]2NC(=O)[C@H](CCS(C)(=O)=O)NC2CCOCC2)C3(C)C)CC1`, in data set [1], the solubility was 360 µg/mL. Also, the results for the IC50 on Oxytocin receptor [2], on Vasopressin V2 receptor and at Vasopressin V1a receptor were 2.4 nM, 270 nM and 680 nM, respectively. Besides, the AD50 was found to be 1.4 mg/kg in the data set on Rattus norvegicus [3] and 0.045 mg/kg with Rattus norvegicus [5].

As to `Cc1ccccc1N1CCN(S(=O)(=O)C[C@]23CCC(C[C@@H]2NC(=O)[C@H](CCS(C)(=O)=O)NC2CCNCC2)C3(C)C)CC1`, the solubility in [1] came to 3000 µg/mL. The IC50 at Oxytocin receptor [2] worked out at 1.3 nM; on Vasopressin V2 receptor, 130 nM; on Vasopressin V1a receptor, 220 nM. The AD50 result in the data set with Rattus norvegicus [10] is “inactive”. In the data set with Rattus norvegicus [5], the AD50 is 0.021 mg/kg.

Regarding `Cc1ccccc1N1CCN(S(=O)(=O)C[C@]23CCC(C[C@@H]2NC(=O)[C@H](CCS(C)(=O)=O)N(CCO)CCO)C3(C)C)CC1`, in the data set with Rattus norvegicus [12], the AD50 result is “inactive”. The IC50 was 2.8 nM at Oxytocin receptor [2], 240 nM at Vasopressin V2 receptor and 650 nM on Vasopressin V1a receptor. Further, the solubility in [7] came out at 190 µg/mL. The AD50 with Rattus norvegicus [5] was 0.087 mg/kg.

With `Cc1ccccc1N1CCN(S(=O)(=O)C[C@]23CCC(C[C@@H]2NC(=O)[C@@H](N)CCS(C)(=O)=O)C3(C)C)CC1`, the solubility in data set [1] is 3700 µg/mL. Besides, the results for the IC50 at Oxytocin receptor [2], at Vasopressin V2 receptor and on Vasopressin V1a receptor were 8.9 nM, 570 nM and 370 nM, respectively. For the same compound, the AD50 turned out to be 7 mg/kg in the data set on Rattus norvegicus [3] and 0.35 mg/kg in the data set with Rattus norvegicus [5]. Besides, on Oxytocin receptor [13], the Kb was 1.26 nM.

Regarding `Cc1ccccc1N1CCN(S(=O)(=O)C[C@]23CCC(C[C@@H]2NC(=O)[C@H](CCS(C)(=O)=O)NC2CCCCC2)C3(C)C)CC1`, the IC50 at Oxytocin receptor [2] amounted to 15 nM; at Vasopressin V2 receptor it was 230 nM; on Vasopressin V1a receptor it was 600 nM.
